Source: PubChem BioAssay
Only some compounds are listed: those with a hit (about 4.6% of all), similar ones and a draw of the others.
CHO parental Ca – counter-screen: ATP calcium response change in parental CHO cells. parental CHO-K1, ATP-induced calcium, Fluo-8 fluorescence. inhibition, % at 5.6 µM. 330,000 tested, 0.63% active. AID 463079;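 active means inhibition above that plate's mean sample inhibition plus 3 SD, cut at about 26% in these data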
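Material – parental CHO cells · Reagent – ATP stimulus · Compound – single nominal dose of 5.6 µM per compound · Detection – Fluo-8 fluorescence · Read-out basis – percent inhibition of calcium signal · Controls – ATP-challenged DMSO wells low, unchallenged DMSO wells high · Repeats – no replicates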
GPR7 antag – blocks human GPR7 receptor signaling; 290,000 tested, 1.1% active; AID 1861; GPR7-expressing cells, fluorescence antagonist assay; inhibition, % at 4.4 µM; in the data active means inhibition above about 16%, passing the limit was not always enough;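 further: cells stimulated with the agonist NPW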
OX1R antag-1 – blocks the human orexin 1 receptor; O43613; OX1R-expressing cells, FRET antagonist read-out; inhibition, % at 6.6 µM; 330,000 tested, 1.8% active; in the data active means inhibition mostly above about 38%, no sharp cut-off; inactive means mostly below about 40%
Target sequence (O43613 whole entry, looked up): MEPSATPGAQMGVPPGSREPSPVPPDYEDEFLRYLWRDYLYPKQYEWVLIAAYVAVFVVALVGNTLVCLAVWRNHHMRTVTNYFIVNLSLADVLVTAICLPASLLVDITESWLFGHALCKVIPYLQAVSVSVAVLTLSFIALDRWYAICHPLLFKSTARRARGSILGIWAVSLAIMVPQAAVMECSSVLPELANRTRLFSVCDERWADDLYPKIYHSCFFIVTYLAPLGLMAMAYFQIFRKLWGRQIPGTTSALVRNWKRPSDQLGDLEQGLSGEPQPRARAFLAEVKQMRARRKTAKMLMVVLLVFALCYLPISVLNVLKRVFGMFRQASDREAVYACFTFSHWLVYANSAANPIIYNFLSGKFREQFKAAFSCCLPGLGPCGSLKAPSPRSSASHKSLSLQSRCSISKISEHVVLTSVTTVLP
TAAR1 ag – agonists of human TAAR1 | Q96RJ0 | CHO RD-HGA16 TAAR1, Fluo-8 calcium fluorescence; vehicle wells 0%, saturating PEA agonist 100% | activation, % at 3 µM | 360,000 tested, 0.99% active | AID 624467;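 active means activation above the mean activation of all test compounds in the run plus 3 SD, cut at about 38% in these data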
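System: CHO-derived RD-HGA16 cells with stable Gα16 and human TAAR1. Times: 17-24 h plating, Fluo-8 75 min 37 °C, 30 min RT. Measured by: calcium-sensitive Fluo-8 signal, excitation 470-495, emission 515-575 nm. Read-out basis: % activation relative to PEA EC100 response. Control set: DMSO and PEA EC100. Repeats: no replicates (n 1).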
OX1R antag-2 – antagonists of human orexin 1 receptor. O43613. CHO/OX1R cells, Fluo-8 calcium fluorescence, orexin A. inhibition, % at 5 µM. 330,000 tested, 0.43% active. AID 434989;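 active means inhibition above its plate's threshold, mean inhibition of all tested compounds on the plate plus 3 SD, cut at about 37% in these data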
TAAR1 antagonist – human TAAR1 antagonism | CHO RD-HGA16 TAAR1, Fluo-8 calcium fluorescence, antagonist | inhibition, % at 3 µM | 360,000 tested, 1.5% active | AID 624466;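 active means inhibition above a per-plate cutoff, the mean inhibition of test compounds on that plate plus 3 SD, cut at about 49% in these data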
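Test system – hTAAR1-expressing CHO RD-HGA16 cells, Gα16-coupled · Also added – β-PEA at EC80 concentration, post-compound challenge · Compound – 3 µM, single point · Incubation – dye loading 75 min at 37 °C, then 30 min room temperature · Measured by – Fluo-8 intracellular calcium dye fluorescence, real-time kinetic reads · Benchmarks – vehicle and agonist controls · Replicates – singlicate, one well per test compound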
TAAR1 ag conf – human TAAR1 agonism, confirmed | shares compounds with TAAR1 ag | CHO RD-HGA16 TAAR1, Fluo-8 calcium fluorescence; scaled: DMSO 0%, maximal phenethylamine 100% | activation, % at 3 µM | 2,400 tested, 82% active | AID 651783;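 active means activation above a cutoff set at the run's mean compound activation plus 3 SD, cut at about 39% in these data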
Ga16 ag counter – nonselective agonist in parental cells, TAAR1 agonist counter-screen. CHO-Ga16 parental, Fluo-8 calcium fluorescence; normalized to maximal ATP response, DMSO zero. AID 651787. 2,400 tested, 50% active. shares compounds with TAAR1 ag. activation, % at 3 µM;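 active means activation above the run cutoff, the mean activation over all tested wells plus 3 SD, cut at about 12% in these data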
TAAR1 desensitize – TAAR1 response desensitization, agonist counter-screen | shares compounds with TAAR1 ag | CHO RD-HGA16 hTAAR1, Fluo-8 calcium, beta-PEA response inhibition | inhibition, % at 3 µM | 2,400 tested, 46% active;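 active means inhibition above the run cutoff, the mean inhibition of all test compounds plus 3 SD, cut at about 49% in these data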;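 further: beta-PEA stimulus applied at its EC80; loss of beta-PEA calcium signal after compound pretreatment read as receptor desensitization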
Ga16 antag count – counter-screen for TAAR1 agonists: nonselective Ga16 antagonists; shares compounds with TAAR1 ag; CHO-Ga16 ATP-induced calcium, Fluo-8 fluorescence; inhibition, % at 3 µM; 2,400 tested, 39% active; AID 651952;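 active means inhibition above the plate's mean compound inhibition plus 3 SD, computed per plate, cut at about 22% in these data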
Each line names hits and unclear results; the compound was inactive in the other large screens (follow-up assays come after a bar, where shown).

COc1ccc(CNC(=O)CN(c2ccc(C(C)C)cc2)S(=O)(=O)c2c(C)noc2C)cc1	none
CCc1cc(C(=O)c2ccc(OC)cc2)c(NC(=O)CC(C)(C)CC(=O)O)s1	none
C/C(=N\NC(=O)c1nnn(-c2nonc2N)c1-c1ccc2c(c1)OCO2)c1cccs1	TAAR1 ag 144.3, TAAR1 antagonist 95.8 | TAAR1 ag conf 126.9 | Ga16 ag counter 100.9 | TAAR1 desensitize 90.5 | Ga16 antag count 60.7
Cc1nc2c(C(=O)NCCc3ccccc3Cl)c[nH]n2c(=O)c1Cl	TAAR1 ag 84, TAAR1 antagonist 61 | TAAR1 ag conf 80 | Ga16 ag counter 14 | TAAR1 desensitize 83 | Ga16 antag count inactive
C=C1CC[C@H](O)C/C1=C/C=C1\CCC[C@]2(C)[C@@H]([C@H](C)/C=C/[C@H](C)C(C)C)CC[C@@H]12	none (no result: GPR7 antag)
Cc1cc(/C=C(\C#N)C(N)=O)c(C)n1-c1ccc(N2CCOCC2)c([N+](=O)[O-])c1	TAAR1 ag 90.9 | TAAR1 ag conf 114.3 | Ga16 ag counter 53.2 | TAAR1 desensitize 72.6 | Ga16 antag count 29.0
CCOc1ccc(-c2c(C(=O)N/N=C(\C)c3cccs3)nnn2-c2nonc2N)cc1	TAAR1 ag 85.3 | TAAR1 ag conf 98.4 | Ga16 ag counter 63.3 | TAAR1 desensitize inactive | Ga16 antag count inactive
COc1cccc(-c2c(C(=O)N/N=C(\C)c3cccs3)nnn2-c2nonc2N)c1	TAAR1 ag 140.3, TAAR1 antagonist 86.9 | TAAR1 ag conf 115.0 | Ga16 ag counter 83.9 | TAAR1 desensitize 77.9 | Ga16 antag count 27.6
COC(=O)c1ccc(-c2ccc(CNCC(O)c3ccccc3)o2)cc1 (centres undefined)	TAAR1 ag 39.2 | TAAR1 ag conf inactive | Ga16 ag counter inactive | TAAR1 desensitize inactive | Ga16 antag count inactive
COc1ccccc1-c1noc(CCC(=O)Nc2ccccc2Cl)n1	none
Cc1ccc2[nH]c(O)c(N=NC(N)=S)c2c1	none
COc1ccccc1N1CCN(C(=O)c2ccc(CS(=O)(=O)c3ccccc3OC)o2)CC1	TAAR1 ag 58.6 | TAAR1 ag conf 58.9 | Ga16 ag counter 21.1 | TAAR1 desensitize 55.0 | Ga16 antag count 33.8
O=C(CCCOc1ccccc1)Nc1ccc(S(=O)(=O)Nc2ccccn2)cc1	none (no result: TAAR1 ag, TAAR1 antagonist)
CCOP(=O)(c1ccccc1)c1nc(-c2ccccc2Cl)oc1N1CCCCC1 (centres undefined)	TAAR1 ag 48 | TAAR1 ag conf inactive | Ga16 ag counter inactive | TAAR1 desensitize inactive | Ga16 antag count inactive
COc1cccc(NC(=O)CN(C)C(=O)c2cccnc2Sc2ccc(C)c(C)c2)c1	none (no result: GPR7 antag)
Cc1cc2nc3c(=O)n(C4CCCCC4)c(=O)[nH]c3nc2cc1N	TAAR1 ag 56.8 (no result: CHO parental Ca, OX1R antag-1, OX1R antag-2) | TAAR1 ag conf inactive | Ga16 ag counter 63.7 | TAAR1 desensitize inactive | Ga16 antag count 39.3
O=C(NCc1ccco1)c1sc(=S)n2c1[nH]c(=O)c1ccccc12	OX1R antag-1 49.8, TAAR1 ag 75.2 | TAAR1 ag conf 38.1 | Ga16 ag counter 23.2 | TAAR1 desensitize inactive | Ga16 antag count inactive
CC(C)c1ccc(OCC(=O)NNC(=S)NC(=O)c2ccco2)c(Br)c1	TAAR1 ag 43.6 | TAAR1 ag conf 80.8 | Ga16 ag counter 59.0 | TAAR1 desensitize 70.0 | Ga16 antag count 50.9
